Activity calls are given as the source filed them. No cut-off for these calls is given here.
What was measured:
[1] = system: Human alphaherpesvirus 3; assay: Antiviral activity against thymidine kinase-positive Varicella Zoster virus Oka infected in human HEL cells assessed as inhibition of viral plaque formation at 250 uM; type: functional, cell-based; conditions: strain Oka vaccine
[2] = system: Vesicular stomatitis virus; assay: Antiviral activity against Vesicular stomatitis virus infected in human Hela cells assessed as inhibition of viral plaque formation at 250 uM; type: functional, organism-based
[3] = system: Coxsackievirus B4; assay: Antiviral activity against Coxsackievirus B4 infected in african green monkey Vero cells assessed as inhibition of viral plaque formation at 250 uM; type: functional, organism-based
Summary of the method: (§1)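 Confluent host cell monolayers were inoculated with 100 CCID50 of virus in the presence of test compound at serial dilutions (250, 50, 10, … μM). Viral cytopathicity was scored once it reached completion in untreated virus-infected controls.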

[4] = system: Vaccinia virus; assay: Antiviral activity against Vaccinia virus infected in human HEL cells assessed as inhibition of viral plaque formation at 250 uM; type: functional, organism-based; conditions: Orthopoxvirus vaccinia; summary of the method: as §1
[5] = system: Human alphaherpesvirus 1; assay: Antiviral activity against Herpes simplex virus 1 KOS infected in human HEL cells assessed as inhibition of viral plaque formation at 250 uM; type: functional, organism-based; summary of the method: as §1
[6] = system: Human respirovirus 3; assay: Antiviral activity against Parainfluenza-3 virus infected in african green monkey Vero cells assessed as inhibition of viral plaque formation at 250 uM; type: functional, organism-based; summary of the method: as §1
[7] = system: Human immunodeficiency virus 2; assay: Antiviral activity against Human immunodeficiency virus 2 infected in human CEM cells assessed as inhibition of virus-induced giant cell formation after 4 days by microscopic analysis; type: functional, organism-based; conditions: CCRF-CEM
Summary of the method: (§2)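 CEM cells at about 3 × 10⁵ cells/cm³ were infected with 100 CCID50/mL of HIV-1(IIIB) or HIV-2(ROD), then seeded into wells holding test compound dilutions. After 4 days at 37 °C, virus-induced giant cell formation was scored microscopically.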

[8] = system: Human immunodeficiency virus 1; assay: Antiviral activity against Human immunodeficiency virus 1 infected in human CEM cells assessed as inhibition of virus-induced giant cell formation after 4 days by microscopic analysis; type: functional, organism-based; conditions: CCRF-CEM; summary of the method: as §2
[9] = system: Human betaherpesvirus 5; assay: Antiviral activity against Human cytomegalovirus AD169 infected in human HEL cells assessed as inhibition of viral plaque formation at 250 uM; type: functional, organism-based
[10] = system: HEL; assay: Cytotoxicity against human HEL cells 3 days by coulter counting; type: functional; conditions: 72 h
Summary of the method: (§3)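 Cells were suspended at 300,000–500,000 cells/mL and added 1:1 to compound dilutions. Incubation was at 37 °C, 2 days for L1210 and 3 days for CEM, HeLa and HEL. Cells were counted with a Coulter counter. CC50 is the concentration inhibiting cell proliferation by 50%.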

[11] = system: Sindbis virus; assay: Antiviral activity against Sindbis virus infected in african green monkey Vero cells assessed as inhibition of viral plaque formation at 250 uM; type: functional, organism-based; summary of the method: as §1
[12] = system: Respiratory syncytial virus; assay: Antiviral activity against Respiratory syncytial virus infected in human HeLa cells assessed as inhibition of viral plaque formation at 250 uM; type: functional, organism-based; summary of the method: as §1
[13] = system: HeLa; assay: Cytotoxicity against human HeLa cells 3 days by coulter counting; type: functional; conditions: 72 h; summary of the method: as §3
[14] = system: Coxsackievirus B4; assay: Antiviral activity against Coxsackievirus B4 infected in human HeLa cells assessed as inhibition of viral plaque formation at 250 uM; type: functional, organism-based; summary of the method: as §1
[15] = system: Mammalian orthoreovirus 1; assay: Antiviral activity against Reovirus-1 infected in african green monkey Vero cells assessed as inhibition of viral plaque formation at 250 uM; type: functional, organism-based; summary of the method: as §1
[16] = system: Human alphaherpesvirus 2; assay: Antiviral activity against Herpes simplex virus 2 G infected in human HEL cells assessed as inhibition of viral plaque formation at 250 uM; type: functional, organism-based; conditions: strain G
[17] = system: Feline coronavirus; assay: Antiviral activity against Feline coronavirus infected in CrFK cells assessed as inhibition of viral plaque formation at 250 uM; type: functional, organism-based; summary of the method: as §1
[18] = system: Human betaherpesvirus 5; assay: Antiviral activity against Human cytomegalovirus Davis infected in human HEL cells assessed as inhibition of viral plaque formation at 250 uM; type: functional, organism-based
[19] = system: Human alphaherpesvirus 3; assay: Antiviral activity against thymidine kinase-deficient Varicella Zoster virus 07/1 infected in human HEL cells assessed as inhibition of viral plaque formation at 250 uM; type: functional, organism-based
[20] = system: Punta Toro virus; assay: Antiviral activity against Punta Toro virus infected in african green monkey Vero cells assessed as inhibition of viral plaque formation at 250 uM; type: functional, organism-based
[21] = system: Felid alphaherpesvirus 1; assay: Antiviral activity against Felid herpesvirus 1 infected in CrFK cells assessed as inhibition of viral plaque formation at 250 uM; type: functional, organism-based; summary of the method: as §1
[22] = system: Human alphaherpesvirus 1; assay: Antiviral activity against thymidine kinase-deficient acv-resistant Herpes simplex virus 1 KOS infected in human HEL cells assessed as inhibition of viral plaque formation at 250 uM; type: functional, organism-based
[23] = system: L1210; assay: Cytotoxicity against mouse L1210 cells 2 days by coulter counting; type: functional; conditions: L1210, 48 h; summary of the method: as §3
[24] = system: Vesicular stomatitis virus; assay: Antiviral activity against Vesicular stomatitis virus infected in human HEL cells assessed as inhibition of viral plaque formation at 250 uM; type: functional, organism-based; summary of the method: as §1
[25] = system: CCRF-CEM; assay: Cytotoxicity against human CEM cells 3 days by coulter counting; type: functional; conditions: 72 h; summary of the method: as §3

Compound	Activity [1]	Activity [2]	Activity [3]	Activity [4]	Activity [5]	Activity [6]	Activity [7]	Activity [8]	Activity [9]	CC50 [10]	Activity [11]	Activity [12]	CC50 [13]	Activity [14]	Activity [15]	Activity [16]	Activity [17]	Activity [18]	Activity [19]	Activity [20]	further results
CCOP(=O)(OCC)[C@@H]1C[C@@H](n2cc(-c3nccn3C)nn2)ON1C	inactive	inactive	inactive	inactive	inactive	inactive	inactive	inactive	inactive	> 100 µM	inactive	inactive	> 250 µM	inactive	inactive	inactive	inactive	inactive	inactive	inactive	Activity [21]: inactive; Activity [22]: inactive; CC50 [23]: ≥ 250 µM; Activity [24]: inactive; CC50 [25]: > 250 µM
CCOP(=O)(OCC)[C@@H]1C[C@H](n2cc(C(=O)OC)nn2)ON1C (relative stereo)	inactive	inactive	inactive	inactive	inactive	inactive	inactive	inactive	inactive	> 100 µM	inactive	inactive	> 250 µM	inactive	inactive	inactive	inactive	inactive	inactive	inactive	Activity [21]: inactive; Activity [22]: inactive; CC50 [23]: 166 µM; Activity [24]: inactive; CC50 [25]: > 250 µM
CCOP(=O)(OCC)[C@@H]1C[C@@H](n2cc(Cn3ccc(NC(C)=O)nc3=O)nn2)ON1C (relative stereo)	inactive	inactive	inactive	inactive	inactive	inactive	inactive	inactive	inactive	> 100 µM	inactive	inactive	> 250 µM	inactive	inactive	inactive	inactive	inactive	inactive	inactive	Activity [21]: inactive; Activity [22]: inactive; CC50 [23]: ≥ 250 µM; Activity [24]: inactive; CC50 [25]: > 250 µM
CCOP(=O)(OCC)[C@@H]1C[C@H](n2cc(-c3nccn3C)nn2)ON1C	inactive	inactive	inactive	inactive	inactive	inactive	inactive	inactive	inactive	> 100 µM	inactive	inactive	> 250 µM	inactive	inactive	inactive	inactive	inactive	inactive	inactive	Activity [21]: inactive; Activity [22]: inactive; CC50 [23]: ≥ 250 µM; Activity [24]: inactive; CC50 [25]: > 250 µM

Source: ChEMBL document CHEMBL1926651, “Design, synthesis, antiviral and cytostatic evaluation of novel isoxazolidine nucleotide analogues with a 1,2,3-triazole linker” (Eur J Med Chem, 2012)
